Screening results from PubChem.
Shown are actives, neighbours in structure and some others; about 6.8% of the full set was active somewhere.
M1 ag: agonists of M1 muscarinic receptor; CHO-M1 cells, Fluo-4 calcium fluorescence, agonist mode; stronger effect = higher value; actives 3% (n = 64,000); B-score at 10 µM; AID 626;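 active means fluorescence rise, raw or as B-score row- and column-corrected plate score, outside the 99.7% band of its plate's samples, either direction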
M1 antagonist: blocks the rat M1 muscarinic receptor response to acetylcholine. P08482. CHO-M1 cells, Fluo-4 calcium, ACh EC80 antagonist mode; stronger effect = lower value. B-score at 10 µM. actives 3.4% (n = 64,000). AID 628;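 active means calcium fluorescence response, raw or row-and-column corrected B-score, differing from the plate sample mean either way at a set confidence level, mostly lower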
Cdc25B inh: inhibitors of human Cdc25B phosphatase. actives 0.1% (n = 65,000). AID 368. inhibition, %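 (compounds tested at 10 µM final in the well)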. P30305. recombinant Cdc25B, OMFP fluorescence Ex485/Em525; in the data active means inhibition above about 50%
HEK293 NFkB inh: inhibitors of the PMA/ionomycin-induced NF-kB reporter in HEK293 cells | actives 0.21% (n = 62,000) | AID 465 | HEK-293 NF-kB luciferase reporter, luminescence | inhibition, % at 3 µM;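 active means inhibition above the mean of all tested compounds plus 3 SD, cut at about 40% in these data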;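 further: 0% = stimulated DMSO wells and 100% = 10 µM reference inhibitor 5653914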
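Signal: luciferase luminescence; Material: HEK-293 cells with stable firefly luciferase reporter driven by four HIV NF-kB elements; Probe or stimulus: PMA with ionomycin; Replication: tested once; Times: 1 h compound pretreatment, then 16 h stimulation at 37 °C, 5% CO2; Benchmarks: DMSO and 10 µM reference inhibitor; Evaluation: per-plate % inhibition versus controls.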
MKP-1 inh: inhibitors of human MKP-1 phosphatase; inhibition, %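 (compounds tested at a single concentration somewhere between 10 and 100 µM)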; recombinant MKP-1, OMFP hydrolysis fluorescence; actives 0.15% (n = 65,000); AID 374; P28562;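 active means inhibition above about 50%, limit read from the data; inconclusive means inhibition over screen mean plus 3 SD, below that limit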;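 further: 0% = DMSO max control wells and 100% = wells with enzyme stopped by NaOH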
Target sequence (P28562 whole entry, looked up): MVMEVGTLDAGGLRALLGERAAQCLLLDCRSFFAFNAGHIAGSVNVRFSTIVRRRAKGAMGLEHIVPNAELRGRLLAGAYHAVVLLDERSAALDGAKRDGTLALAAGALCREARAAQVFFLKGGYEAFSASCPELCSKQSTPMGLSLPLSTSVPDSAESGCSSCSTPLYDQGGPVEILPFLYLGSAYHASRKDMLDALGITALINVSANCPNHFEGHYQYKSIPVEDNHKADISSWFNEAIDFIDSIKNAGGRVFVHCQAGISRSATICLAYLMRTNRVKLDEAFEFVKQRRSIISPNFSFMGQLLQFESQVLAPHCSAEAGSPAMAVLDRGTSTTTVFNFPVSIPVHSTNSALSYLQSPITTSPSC
HER2 expr 66K: inhibitors of human Her2 kinase expression; P04626; SKBR-3 HER2 protein level, AlphaScreen, 18-24 h; stronger effect = lower value; HER2 level % of control, % at 10 µM; actives 0.69% (n = 65,000); AID 645;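 active means HER2 level under 5% of the carrier-only control; inconclusive means no clear call, values can overlap the other calls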;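 further: 100% = DMSO carrier and 0% = 500 nM PU-H71 HSP90 inhibitor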
M1 agonist conf: rat M1 muscarinic agonism, confirmation. shares compounds with M1 ag. CHO-M1 cells, Fluo-4 calcium fluorescence, agonist mode; actives lie on both sides. fluorescence change (max-min) at 10 µM. actives 19% (n = 1,700). AID 1488;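 active means fluorescence change differs from the solvent-only DMSO control mean at a set confidence level in both duplicate runs; inconclusive means differs from solvent-only control mean in just one of two runs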;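 further: an EC20 dose of acetylcholine follows compound addition during the same imaging run; raw fluorescence intensity difference in instrument units with no normalization to controls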
M4 ag counter: counter-screen for M1 agonists: activity at rat M4 receptor; shares compounds with M1 ag; CHO M4/Gqi5 cells, Fluo-4 calcium fluorescence, agonist mode; actives lie on both sides; fluorescence change (max-min) at 10 µM; actives 9% (n = 1,700); AID 1741;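 active means fluorescence change differing from the plate's solvent-only control wells at 99.7% confidence in both duplicates, whether higher or lower; inconclusive means differs from solvent controls in only one of two duplicates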
* marks the source's active call; other numbers are inactive results; ? = inconclusive; nt = not tested or not shown.

SMILES	M1 ag	M1 antagonist	Cdc25B inh	HEK293 NFkB inh	MKP-1 inh	HER2 expr 66K	M1 agonist conf	M4 ag counter
COc1cc(OC)cc(-c2nnc(SCC(=O)Nc3cc(C)on3)o2)c1	-0.65	0.55	-6	-2	-12	82	nt	nt
CCN=C1SC(C(=O)Nc2cccc(OCC)c2)CC(=O)N1CC (configuration not stated)	7.6*	-0.41	2	16	-8	112	-18	-15
COc1cccc(OC)c1OCC(C)CNCC1CCCO1 (configuration not stated)	-0.41	-0.66	-24	nt	-12	113	nt	nt
c1ccc(CCn2nnnc2C(c2cccs2)N2CCOCC2)cc1 (configuration not stated)	-0.31	-0.076	-10	13	-7	91	nt	nt
Fc1ccccc1N1CCN(c2nc3ccccc3n3nnnc23)CC1	12*	0.16	0	17	5	70	?	35
N#C/C(=C\c1ccc(O)c(O)c1)S(=O)(=O)c1ccccc1	22*	0.52	9	8	12	171	33	15
O=S(=O)(NCc1ccncc1)c1ccc(Br)s1	3.7*	-1.8	0	42*	2	133	6.2	-23
COc1ccc(-c2nn3c(-c4ccccc4)nnc3s2)cc1	0.27	-0.71	5	8	3	113	nt	nt
COc1cccc(OC)c1C(=O)n1nc(C)cc1C	0.69	-0.64	-1	0	17	71	nt	nt
O=C(OCc1cccs1)c1ccccc1NS(=O)(=O)c1ccc2c(c1)OCCO2	4*	1	-9	13	-2	93	-12	-48
CC(C)(CC(=O)N1CCN(c2ccc(Cl)cc2)CC1)CC1=NS(=O)(=O)c2ccccc2N1	11*	-3.2*	-16	17	37	96	?	-46
CCN1C(=S)SC(=O)C1=C1C=C(C)N(Cc2ccco2)C(C)=C1	27*	0.17	-1	-40	9	187	135*	234*
CCOC(=O)N1CCN(c2nc3ccccc3nc2C(C#N)C(=O)NCCc2ccccc2)CC1 (configuration not stated)	22*	-0.62	3	8	24	87	?	81
CCCSc1nc(C)c(-c2csc(C(C#N)=C3CCCC3)n2)cc1C#N	-0.72	-0.87	22	24	12	100	nt	nt
COc1ccc(C2CC(=O)N3CN(c4ccc(C)c(Cl)c4)CSC3=C2C#N)cc1OC (configuration not stated)	10*	0.093	-12	3	30	113	?	-29
CCC(C)c1ccc(O)c(NC(=O)c2ncn[nH]2)c1 (configuration not stated)	12*	0.78	-3	8	20	104	-24*	-37
Cn1c(C(=O)NC2CCCC2)cc2c(=O)n(C)c3ccccc3c21	4.1*	0.4	6	6	15	89	-39*	-50
CCOC(=O)C1=C(C)N=c2s/c(=C\c3cccn3C)c(=O)n2C1c1cccc(OC)c1OC (configuration not stated)	55*	-0.67	-11	22	14	73	3.4	76
Cc1cccc(C)c1NC(=O)N1CCC(N2CCCCC2)CC1	0.23	-0.34	-14	12	-6	79	nt	nt
COc1ccc(NC(=O)Nc2ccc3c(c2)N(C)C(=O)CS3)cc1OC	3.1*	-1.5	-7	11	13	90	?	-28
COc1ccc(C(c2nnnn2C2CCCC2)N2CCc3ccccc3C2)cc1OC (configuration not stated)	-0.35	0.45	-13	17	26	81	nt	nt
COc1ccc(-c2noc(CCC(=O)NCCN3CCN(c4ccccc4F)CC3)n2)cc1	5*	-1.6	-26	14	21	100	-14	-62
COc1ccc2nc(NC(=O)C3CCCN3S(=O)(=O)c3ccc(C)cc3)sc2c1 (configuration not stated)	-0.4	-0.3	-4	10	4	99	nt	nt
N#Cc1cn(CC(=O)NCc2cccnc2)c2ccccc12	0.27	-0.007	-6	15	16	154	nt	nt
Cc1nc(NC(C)c2ccccc2)c2oc3ccccc3c2n1 (configuration not stated)	3.3*	-0.25	-9	5	26	80	-22	-20
SMILES	M1 ag	M1 antagonist	Cdc25B inh	HEK293 NFkB inh	MKP-1 inh	HER2 expr 66K	M1 agonist conf	M4 ag counter
CN1c2cccc3cccc(c23)N(C)C1(C)C	0.069	-0.093	1	17	-10	83	nt	nt
Cc1ccc(S(=O)(=O)c2cc3c(=O)n4ccccc4nc3n(CC3CCCO3)c2=N)cc1C (configuration not stated)	0.46	-0.055	-4	15	5	73	nt	nt
CC(C)c1nc(SCC(=O)N2CCOCC2)c2c(=O)n(C)c(=O)n(C)c2n1	8.3*	-0.03	-12	14	-7	93	-23	-32
Cc1ccc(NC(=O)Cc2nn(C)c(=O)c3ccccc23)cc1F	5.5*	-2.3	-6	31	-8	95	-5.1	?
Cc1ccc(-c2noc(CSc3nnnn3C3CCCCC3)n2)cc1	0.18	-2	-10	9	-8	83	nt	nt
O=C(Nc1nc(-c2cc3ccccc3oc2=O)cs1)c1ccco1	1.6*	-0.0027	-11	-7	8	92	2.6	-33
Cc1sc2ncnc(SCc3ccco3)c2c1C	1.4	0.2	-8	5	2	17	nt	nt
N=c1c(S(=O)(=O)c2ccccc2)cc2c(=O)n3ccccc3nc2n1Cc1ccco1	9*	0.14	8	6	34	16	15	-22
NC1=CC(=O)c2cccc3cccc1c23	53*	-0.76	5	12	-10	82	371*	440*
Cc1ccc(-c2nnn(CC(=O)N(CC(=O)NC3CCCC3)c3cnc4ccccc4c3)n2)o1	-0.95	0.69	6	4	7	133	nt	nt
CCCCNC(=O)OC1CCS(=O)(=O)C1 (configuration not stated)	-1.8	-0.057	12	13	-8	131	nt	nt
COc1ccc(CN(Cc2ccccn2)C(=O)CN2C(=O)C(C)Oc3ccccc32)cc1 (configuration not stated)	15*	-1.1	17	17	3	83	-13	-39
c1cc2c(cc1Cn1cnnn1)OCO2	-0.023	0.27	-10	1	4	95	nt	nt
COc1cc(NS(=O)(=O)c2ccc(C)cc2C)cc(OC)c1OC	4.1*	-1.3	-2	32	1	72	?	-54
